Biological target: Human integrin αvβ3 receptor (Homo sapiens, UniProt P05106+P06756)
Assay type: binding
Conditions: for IC50: SD; for increase of IC50 compared to the free ligand 1: αvβ3, biotinylated vitronectin binding, from Table 1
Method in brief: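 Immobilized integrin αvβ3 incubated with test compound at graded concentrations (10−12 to 10−5) together with biotinylated vitronectin (1 μg mL−1); bound vitronectin measured. IC50 taken from the inhibition of vitronectin binding, reported as arithmetic mean ± SD of triplicate determinations.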

Chain of Human integrin αvβ3 receptor (P06756 31-992 limits assumed): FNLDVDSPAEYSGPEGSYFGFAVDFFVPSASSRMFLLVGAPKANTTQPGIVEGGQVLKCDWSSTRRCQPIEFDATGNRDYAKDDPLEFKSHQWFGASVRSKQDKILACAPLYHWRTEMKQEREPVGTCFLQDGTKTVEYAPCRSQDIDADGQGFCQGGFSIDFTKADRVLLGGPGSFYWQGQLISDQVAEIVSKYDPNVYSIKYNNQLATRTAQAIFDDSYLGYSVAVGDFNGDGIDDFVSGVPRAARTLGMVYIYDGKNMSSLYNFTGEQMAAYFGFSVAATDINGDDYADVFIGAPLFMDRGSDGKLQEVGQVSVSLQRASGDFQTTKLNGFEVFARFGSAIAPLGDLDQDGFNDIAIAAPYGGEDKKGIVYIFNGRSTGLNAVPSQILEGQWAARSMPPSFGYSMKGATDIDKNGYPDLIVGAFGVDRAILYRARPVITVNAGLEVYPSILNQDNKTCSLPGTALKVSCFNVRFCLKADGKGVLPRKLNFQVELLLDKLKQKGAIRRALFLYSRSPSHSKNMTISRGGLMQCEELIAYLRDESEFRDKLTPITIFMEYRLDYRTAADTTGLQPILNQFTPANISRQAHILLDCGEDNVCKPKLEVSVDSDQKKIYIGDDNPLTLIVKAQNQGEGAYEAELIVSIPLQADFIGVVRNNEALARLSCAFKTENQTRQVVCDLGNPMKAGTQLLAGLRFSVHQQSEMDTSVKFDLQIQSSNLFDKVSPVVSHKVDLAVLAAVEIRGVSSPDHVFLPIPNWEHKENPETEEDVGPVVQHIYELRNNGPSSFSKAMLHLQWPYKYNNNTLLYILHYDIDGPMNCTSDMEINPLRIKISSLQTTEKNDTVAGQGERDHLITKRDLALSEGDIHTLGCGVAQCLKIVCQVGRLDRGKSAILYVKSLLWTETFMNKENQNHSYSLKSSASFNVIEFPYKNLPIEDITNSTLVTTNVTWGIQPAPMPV
Chain of Human integrin αvβ3 receptor (P05106 27-718 limits assumed): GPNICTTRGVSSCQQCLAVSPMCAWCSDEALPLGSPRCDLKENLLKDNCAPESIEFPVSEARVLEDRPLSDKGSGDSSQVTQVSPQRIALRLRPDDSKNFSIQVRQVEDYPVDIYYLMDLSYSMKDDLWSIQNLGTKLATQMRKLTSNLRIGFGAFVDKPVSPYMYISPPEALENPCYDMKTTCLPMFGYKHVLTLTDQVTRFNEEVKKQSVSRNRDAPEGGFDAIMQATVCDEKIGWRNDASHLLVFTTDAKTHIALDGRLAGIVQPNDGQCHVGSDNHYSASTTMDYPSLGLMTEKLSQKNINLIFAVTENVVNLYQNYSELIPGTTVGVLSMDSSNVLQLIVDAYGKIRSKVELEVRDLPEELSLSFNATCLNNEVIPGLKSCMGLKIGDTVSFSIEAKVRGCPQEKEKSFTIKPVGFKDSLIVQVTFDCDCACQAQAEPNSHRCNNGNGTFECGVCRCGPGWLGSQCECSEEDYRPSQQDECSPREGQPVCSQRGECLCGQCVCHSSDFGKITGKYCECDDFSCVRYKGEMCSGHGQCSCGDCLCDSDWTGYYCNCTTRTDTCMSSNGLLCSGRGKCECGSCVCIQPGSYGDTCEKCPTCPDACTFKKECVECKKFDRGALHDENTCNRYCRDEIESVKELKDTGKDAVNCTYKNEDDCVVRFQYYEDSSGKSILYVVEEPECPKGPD

Compound	IC50 [nM]	increase of IC50 compared to the free ligand 1 [fold]
CC(=O)O[C@H]1C(=O)[C@@]2(C)[C@H]([C@H](OC(=O)c3ccccc3)[C@]3(O)C[C@H](OC(=O)[C@H](OC(=O)N(C)CCN(C)C(=O)OCc4ccc(NC(=O)[C@H](C)NC(=O)[C@@H](NC(=O)Cc5cc(OCc6cn(CCOCCOCCOCCOCC(=O)NCc7ccc(CN8C(=O)[C@H]9CC(=O)N[C@@H](CCCNC(=N)N)C(=O)NCC(=O)N[C@@H](CC(=O)O)C(=O)NC[C@H]8C(=O)N9)cc7)nn6)cc(OCc6cn(CCOCCOCCOCCOCC(=O)NCc7ccc(CN8C(=O)[C@H]9CC(=O)N[C@@H](CCCNC(=N)N)C(=O)NCC(=O)N[C@@H](CC(=O)O)C(=O)NC[C@H]8C(=O)N9)cc7)nn6)c5)C(C)C)cc4)[C@@H](NC(=O)c4ccccc4)c4ccccc4)C(C)=C1C3(C)C)[C@]1(OC(C)=O)CO[C@@H]1C[C@@H]2O [compound 7, (cyclo[DKP‐RGD])2‐Val‐Ala‐PTX]	4 ± 0.1	
CC(=O)O[C@H]1C(=O)[C@@]2(C)[C@H]([C@H](OC(=O)c3ccccc3)[C@]3(O)C[C@H](OC(=O)[C@H](OC(=O)N(C)CCN(C)C(=O)OCc4ccc(NC(=O)[C@H](C)NC(=O)[C@@H](NC(=O)CCc5cn(CCOCCOCCOCCOCC(=O)NCc6ccc(CN7C(=O)[C@H]8CC(=O)N[C@@H](CCCNC(=N)N)C(=O)NCC(=O)N[C@@H](CC(=O)O)C(=O)NC[C@H]7C(=O)N8)cc6)nn5)C(C)C)cc4)[C@@H](NC(=O)c4ccccc4)c4ccccc4)C(C)=C1C3(C)C)[C@]1(OC(C)=O)CO[C@@H]1C[C@@H]2O [compound 5, cyclo[DKP‐RGD]‐Val‐Ala‐PTX (aliphatic scaffold)]	14.8 ± 3.9	3
CC(=O)O[C@H]1C(=O)[C@@]2(C)[C@H]([C@H](OC(=O)c3ccccc3)[C@]3(O)C[C@H](OC(=O)[C@H](OC(=O)N(C)CCN(C)C(=O)OCc4ccc(NC(=O)[C@H](C)NC(=O)[C@@H](NC(=O)c5ccc(OCc6cn(CCOCCOCCOCCOCC(=O)NCc7ccc(CN8C(=O)[C@H]9CC(=O)N[C@@H](CCCNC(=N)N)C(=O)NCC(=O)N[C@@H](CC(=O)O)C(=O)NC[C@H]8C(=O)N9)cc7)nn6)cc5)C(C)C)cc4)[C@@H](NC(=O)c4ccccc4)c4ccccc4)C(C)=C1C3(C)C)[C@]1(OC(C)=O)CO[C@@H]1C[C@@H]2O [compound 6, cyclo[DKP‐RGD]‐Val‐Ala‐PTX (aromatic scaffold)]	27.3 ± 9.8	6
CC(=O)O[C@H]1C(=O)[C@@]2(C)[C@H]([C@H](OC(=O)c3ccccc3)[C@]3(O)C[C@H](OC(=O)[C@H](OC(=O)N(C)CCN(C)C(=O)OCc4ccc(NC(=O)[C@H](C)NC(=O)[C@@H](NC(=O)Cc5cc(OCCNC(=O)Cc6cc(OCc7cn(CCOCCOCCOCCOCC(=O)NCc8ccc(CN9C(=O)[C@H]%10CC(=O)N[C@@H](CCCNC(=N)N)C(=O)NCC(=O)N[C@@H](CC(=O)O)C(=O)NC[C@H]9C(=O)N%10)cc8)nn7)cc(OCc7cn(CCOCCOCCOCCOCC(=O)NCc8ccc(CN9C(=O)[C@H]%10CC(=O)N[C@@H](CCCNC(=N)N)C(=O)NCC(=O)N[C@@H](CC(=O)O)C(=O)NC[C@H]9C(=O)N%10)cc8)nn7)c6)cc(OCCNC(=O)c6ccc(OCc7cn(CCOCCOCCOCCOCC(=O)NCc8ccc(CN9C(=O)[C@H]%10CC(=O)N[C@@H](CCCNC(=N)N)C(=O)NCC(=O)N[C@@H](CC(=O)O)C(=O)NC[C@H]9C(=O)N%10)cc8)nn7)cc6)c5)C(C)C)cc4)[C@@H](NC(=O)c4ccccc4)c4ccccc4)C(C)=C1C3(C)C)[C@]1(OC(C)=O)CO[C@@H]1C[C@@H]2O [compound 8, (cyclo[DKP‐RGD])3‐Val‐Ala‐PTX]	1.2 ± 0.5	
CC(=O)O[C@H]1C(=O)[C@@]2(C)[C@H]([C@H](OC(=O)c3ccccc3)[C@]3(O)C[C@H](OC(=O)[C@H](OC(=O)N(C)CCN(C)C(=O)OCc4ccc(NC(=O)[C@H](C)NC(=O)[C@@H](NC(=O)Cc5cc(OCCNC(=O)Cc6cc(OCc7cn(CCOCCOCCOCCOCC(=O)NCc8ccc(CN9C(=O)[C@H]%10CC(=O)N[C@@H](CCCNC(=N)N)C(=O)NCC(=O)N[C@@H](CC(=O)O)C(=O)NC[C@H]9C(=O)N%10)cc8)nn7)cc(OCc7cn(CCOCCOCCOCCOCC(=O)NCc8ccc(CN9C(=O)[C@H]%10CC(=O)N[C@@H](CCCNC(=N)N)C(=O)NCC(=O)N[C@@H](CC(=O)O)C(=O)NC[C@H]9C(=O)N%10)cc8)nn7)c6)cc(OCCNC(=O)Cc6cc(OCc7cn(CCOCCOCCOCCOCC(=O)NCc8ccc(CN9C(=O)[C@H]%10CC(=O)N[C@@H](CCCNC(=N)N)C(=O)NCC(=O)N[C@@H](CC(=O)O)C(=O)NC[C@H]9C(=O)N%10)cc8)nn7)cc(OCc7cn(CCOCCOCCOCCOCC(=O)NCc8ccc(CN9C(=O)[C@H]%10CC(=O)N[C@@H](CCCNC(=N)N)C(=O)NCC(=O)N[C@@H](CC(=O)O)C(=O)NC[C@H]9C(=O)N%10)cc8)nn7)c6)c5)C(C)C)cc4)[C@@H](NC(=O)c4ccccc4)c4ccccc4)C(C)=C1C3(C)C)[C@]1(OC(C)=O)CO[C@@H]1C[C@@H]2O [compound 9, (cyclo[DKP‐RGD])4‐Val‐Ala‐PTX]	1.3 ± 0.3	
